Shown are actives, neighbours in structure and some others; about 4.8% of the full set was active somewhere.
HSF-1 act: increases HSF-1 driven luciferase reporter signal; NIH3T3-HGL HSF-1 luciferase reporter, MG132, 8 h; 100% = twice DMSO control signal; activation, % at 9 µM; hit rate 1.7% among 300,000;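 active = mean replicate activation of at least 50% with a set share of replicates each reaching 50%; inconclusive = only one of those two conditions met; inactive = mean below 50% and too few replicates reaching it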;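 also: 0% = median of the neutral control wells and 100% = twice that signal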
T cruzi repl: blocks replication of Trypanosoma cruzi; T. cruzi beta-gal in NIH3T3, luminescence, 90 h; inhibition, % (concentration not given with the values); hit rate 1.4% among 300,000; AID 1885;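 active = mean inhibition across valid replicates above about 55%, limit read from the data; inconclusive = mean below that limit but half or more replicates reach it; inactive = mean below it, under half of replicates reach it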;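 also: signal also drops with host cell toxicity which is not excluded here; 0% = plate median of DMSO wells and 100% = zero luminescence signal; higher percent means less beta-gal luminescence so fewer parasites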
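System: mouse NIH/3T3 fibroblasts infected with β-gal-expressing T. cruzi Tulahuen C4 / Input: NIH/3T3 cells, 5,000 per well / Buffer or medium: Low-serum DMEM with 2% FBS / Probe or stimulus: 5000 reporter trypomastigotes per well / Schedule: ≥90 h infection period, 3 h prior cell attachment / Measured by: GalScreen luminescence, 60 min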
697 NFkB inh: lowers PMA/ionomycin-induced NF-kB signal in 697 B cells; 697 B-cell NF-kB luciferase reporter, 16 h; inhibition, % at 4 µM; hit rate 0.33% among 330,000; in the data active = inhibition above about 35%
GPR7 antag: human neuropeptides B/W receptor 1 antagonism; P48145; GPR7-expressing cells, fluorescence antagonist assay; inhibition, % at 4.4 µM; hit rate 1.1% among 290,000; in the data active = inhibition above about 16%, passing the limit was not always enough;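 also: cells stimulated with the agonist NPW; 0% = agonist with vehicle and 100% = vehicle without agonist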
Target sequence (P48145 whole entry, looked up): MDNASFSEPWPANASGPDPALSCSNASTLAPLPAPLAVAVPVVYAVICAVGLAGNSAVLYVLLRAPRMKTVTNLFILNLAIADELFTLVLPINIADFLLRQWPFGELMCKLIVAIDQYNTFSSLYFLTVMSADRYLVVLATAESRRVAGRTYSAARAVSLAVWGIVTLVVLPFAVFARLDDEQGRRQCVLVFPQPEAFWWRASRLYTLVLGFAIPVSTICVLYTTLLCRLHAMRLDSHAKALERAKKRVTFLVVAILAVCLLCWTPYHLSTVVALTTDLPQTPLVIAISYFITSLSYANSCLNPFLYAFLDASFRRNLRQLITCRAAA
Jurkat NFkB inh: inhibitors of the PMA/ionomycin-induced NF-kB reporter in Jurkat cells. PMA/ionomycin-induced NF-kB luciferase reporter, luminescence. inhibition, % at 4 µM. hit rate 0.53% among 330,000. AID 435003; in the data active = inhibition above about 50%
HSF1 inh: HSF1 inhibition; NIH3T3-HGL HSE-luciferase, MG132-induced, luminescence 8 h; hits give low values; activity change, negative = inhibition, % at 7.5 µM (by protocol); hit rate 0.77% among 300,000;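 active = more than half of replicate wells show activity change below -50%, luminescence cut by over half; inconclusive = some wells, but at most half, below -50%; inactive = no replicate well below -50%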;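 also: luciferase reports HSF-1 transcriptional activity via heat shock element; 0% = median of DMSO wells and -100% = zero luminescence signal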
697 NFkB conf: lowers PMA/ionomycin-induced NF-kB signal in 697 B cells | shares compounds with 697 NFkB inh | 697 B-cell NF-kB luciferase, 16 h | inhibition, % at 4 µM | hit rate 35% among 2,000 | AID 449746; in the data active = inhibition mostly above about 28%, no sharp cut-off; inactive = mostly below about 22%
Starred values were filed as active, the others as inactive; i = inactive; ? = inconclusive; . = no result given.

SMILES	HSF-1 act	T cruzi repl	697 NFkB inh	GPR7 antag	Jurkat NFkB inh	HSF1 inh	697 NFkB conf
Cc1cccc(N2CCN(C(=O)c3ccc(N4CCCC4=O)cc3)CC2C)c1 (stereo not given)	0	14	-5	-3	-1	-1	.
Cc1cccc(NC(=O)CSc2nnc(-c3cc(C)n(-c4ccccc4)c3C)o2)c1C	-45	6	71*	-6	-12	-30	25
O=C(NCCc1ccccc1)C(c1cccs1)N(C(=O)c1csnn1)C1CC1 (stereo not given)	15	-8	10	0	8	2	.
O=C(CCCN1C(=O)/C(=C/c2ccc3c(c2)OCO3)SC1=S)Nc1ccc(C(=O)O)cc1	-34	-19	78*	-4	20	-25	78*
COc1cc(-c2nc(C(=O)NCC3CCCO3)cc3c2[nH]c2ccccc23)cc(OC)c1OC (stereo not given)	5	32	36*	-2	-18	3	40*
O=C(NCc1ccccc1)C12CC3CC(CC(Br)(C3)C1)C2	-17	10	12	2	2	-7	.
CC1CCN(S(=O)(=O)c2ccc(NC(=O)C3CSC4(C)CCC(=O)N34)cc2)CC1 (stereo not given)	-11	2	-11	.	7	1	.
O=C(c1ccc(=O)[nH]c1)N(Cc1cccs1)C1(C(=O)NC2CCCC2)CCCCC1	9	-8	13	3	6	18	.
O=C1NC[C@H](c2ccccc2)OC(=O)[C@@H](Cc2ccc(F)cc2)C/C=C\C[C@H]1CC(=O)N(CCO)Cc1ccccc1	.	.	40*	.	31	.	24*
NS(=O)(=O)c1ccc(CCNC(=O)CSc2nc3ccsc3c(=O)n2CC2CCC(C(=O)O)CC2)cc1 (stereo not given)	4	7	36*	1	3	-3	10
Cc1cccc(N/C=C/C(=O)c2ccc(Cl)cc2)c1	29	-7	-154	7	-136	12	.
CC(c1ccco1)N(C(=O)c1ccc(C#N)cc1)c1ccccn1 (stereo not given)	12	-11	15	-3	-10	6	.
CCOc1ccc(/C=C2\SC(=S)N(CCC(=O)Nc3cccc(C(=O)O)c3)C2=O)cc1	8	1	68*	0	29	2	68*
O=C(Nc1ccc2ccccc2n1)c1ccccc1Cl	61*	-2	-287	14	-107	28	-255
Cc1ccc(S(=O)(=O)CCC(=O)Nc2cccc([N+](=O)[O-])c2)cc1	2	-14	5	-13	-7	0	.
Nc1c(C(=O)NCc2ccco2)nnn1Cc1ccccc1	4	-5	6	-7	1	0	.
Cc1ccc(S(=O)(=O)NCc2ccccc2)cc1C(=O)NCC1CCCO1 (stereo not given)	-4	-11	-1	.	14	-1	.
COc1ccc(OC)c2sc(NC(=O)C3=COCCO3)nc12	7	0	26	-7	-1	5	.
O=C(CCC1CC(=O)Nc2ccccc21)NCc1ccccc1 (stereo not given)	-5	-13	17	3	7	-4	.
CCOc1ccc(N(CC(=O)NC2CCCC2)C(=O)CCC(=O)Nc2nc(C)cs2)cc1	9	1	2	-1	11	-6	.
CC(C)(C)c1ccc(-c2noc(CCC(=O)N3CCOCC3)n2)cc1	42	-8	52*	-21	-63	4	37*
C(=C\c1ccc2ccccc2n1)/c1ccccc1	-12	-18	-280	-5	-105	-30	-373
CCOc1cc(C)c(S(=O)(=O)NCCCn2ccnc2)cc1C	0	5	-5	-8	7	-6	.
O=C(NNC(=O)c1ccccc1O)c1ccc(Cl)c(S(=O)(=O)N2CCc3ccccc32)c1	-1	6	85*	.	-10	5	97*
COc1cc(N2Cc3ccccc3C2)ccc1C=O	-33	-3	-250	-13	-41	-32	-209
C/C(CC(=O)Nc1ccc([N+](=O)[O-])cc1)=N/NC(=O)C1C2CCCCC21 (stereo not given)	-41	-6	10	-6	-2	-20	.
Cc1ccc(C(=O)CSc2nnc(COc3cc(C)cc(C)c3)o2)cc1	21	-4	36*	-3	6	2	55*

Bioassay records deposited in PubChem by several laboratories.
